Here are results for three compounds from ChEMBL document CHEMBL5360615, “Pharmacological and Physicochemical Properties Optimization for Dual-Target Dopamine D3 (D3R) and μ-Opioid (MOR) Receptor Ligands as Potentially Safer Analgesics” (J Med Chem, 2023).

Test [1] addresses D(2) dopamine receptor (Homo sapiens, UniProt P14416). Put plainly: Displacement of [3H]N-methylspiperone from human D2L receptor expressed in HEK293T cell membrane assessed as inhibition constant incubated for 60 mins by MicroBeta scintillation counting method. It is filed as cell membranes.
The target of test [2] is Mu-type opioid receptor (Homo sapiens, UniProt P35372). Description: Displacement of [3H]-DAMGO from human MOR receptor expressed in HEK293T cell membrane assessed as inhibition constant incubated for 60 mins by MicroBeta scintillation counting method. It is filed as cell membranes. The method, boiled down:
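HEK293 cells stably expressing human MOR, grown in DMEM with 10% FBS and hygromycin B; membranes prepared from confluent cells. Binding buffer 50 mM Tris, 5 mM MgCl2, pH 7.4. Nonspecific binding with 10 μM naloxone. 60 min at RT, then GF/C filtration.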

Test [3] concerns the target T1, D(3) dopamine receptor (Homo sapiens, UniProt P35462). Description: Displacement of [3H]N-methylspiperone from human D3R receptor expressed in HEK293T cell membrane assessed as inhibition constant incubated for 60 mins by MicroBeta scintillation counting method. The format is cell membranes.
The target of test [4] is Mu-type opioid receptor (Mus musculus) (UniProt P42866). Put plainly: Partial agonist activity at SNAP-tagged mouse MOR transfected in HEK293T cells coexpressing wild type Galpha-i2, venus-tagged Gbeta-1 (156 to 239 residues), venus-tagged Ggamma2 (1 to 155 residues) and Rluc8 fused masGRK3ct assessed as Galpha-i2 activation at 10 uM using coelenterazine as substrate incubated for 40 mins by BRET based GPA assay relative to control. The format is functional, cell-based. The method, boiled down:
(§1)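 HEK293T cells transiently transfected with BRET sensors (DNA:PEI 1:6), plated into poly-D-lysine plates and assayed 48 h post-transfection. Cells washed and held in D-PBS 30 min at 37 °C. Coelenterazine h 5 μM final; ligands 10 μM to 0.01 nM. At least three independent experiments in duplicate.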

For test [5] the target is unchanged. Description: Partial agonist activity at Rluc8 fused mouse MOR transfected in HEK293T cells assessed as Nb33 recruitment at 10 uM using coelenterazine as substrate incubated for 40 mins by BRET assay relative to control. It is filed as functional, cell-based. The method, boiled down:
as §1

Test [6] has the same target. Description: (§2) Partial agonist activity at Rluc8 fused mouse MOR transfected in HEK293T cells assessed as Nb33 recruitment using coelenterazine as substrate incubated for 40 mins by BRET assay. The format is functional, cell-based. The method, boiled down: as §1
The target is the same in test [7]. Put plainly: (§3) Partial agonist activity at SNAP-tagged mouse MOR transfected in HEK293T cells coexpressing wild type Galpha-i2, venus-tagged Gbeta-1 (156 to 239 residues), venus-tagged Ggamma2 (1 to 155 residues) and Rluc8 fused masGRK3ct assessed as Galpha-i2 activation using coelenterazine as substrate incubated for 40 mins by BRET based GPA assay. The format is functional, cell-based. The method, boiled down: as §1

Test [8] shares this target. Put plainly: Partial agonist activity at Rluc8 fused mouse MOR transfected in HEK293T cells coexpressing wild type GRK2 assessed as arrestin-3 recruitment at 10 uM using coelenterazine as substrate incubated for 40 mins by BRET assay relative to control. It is filed as functional, cell-based. In outline: (§4)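 HEK293T cells transiently transfected with BRET sensors (DNA:PEI 1:6), plated into poly-D-lysine plates and assayed 48 h post-transfection. Cells washed and held in D-PBS 30 min at 37 °C. Coelenterazine h 5 μM final; ligands 10 μM to 0.01 nM. […] At least three independent experiments in duplicate.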

For test [9] the target is unchanged. Description: (§5) Partial agonist activity at Rluc8 fused mouse MOR transfected in HEK293T cells coexpressing wild type GRK2 assessed as arrestin-3 recruitment using coelenterazine as substrate incubated for 40 mins by BRET assay. The format is functional, cell-based. The method, boiled down: as §1
In test [10] the target is T1, D(3) dopamine receptor. Put plainly: Antagonist activity at SNAP-tagged human D3R receptor transfected in HEK293T cells coexpressing wild type Galpha-oA, venus-tagged Gbeta-1 (156 to 239 residues), venus-tagged Ggamma2 (1 to 155 residues) and Rluc8 fused masGRK3ct assessed as Galpha-oA activation using coelenterazine as substrate incubated for 40 mins in presence of quinpirole by BRET based GPA assay. The format is functional, cell-based.

Test [11] deals with T2, Mu-type opioid receptor (Mus musculus, UniProt P42866). Description: Agonist activity at Rluc8 fused mouse MOR transfected in HEK293T cells assessed as Nb33 recruitment using coelenterazine as substrate incubated for 40 mins by BRET assay. The format is functional, cell-based. In outline:
as §1

The target in test [12] is Mu-type opioid receptor (Mus musculus) (UniProt P42866). Put plainly: Agonist activity at SNAP-tagged mouse MOR transfected in HEK293T cells coexpressing wild type Galpha-i2, venus-tagged Gbeta-1 (156 to 239 residues), venus-tagged Ggamma2 (1 to 155 residues) and Rluc8 fused masGRK3ct assessed as Galpha-i2 activation at 10 uM using coelenterazine as substrate incubated for 40 mins by BRET based GPA assay relative to control. It is filed as functional, cell-based. To be noted: filed as agonist. In outline: as §4
Sequence of Mu-type opioid receptor (Mus musculus) (P42866 whole entry, the tested form may be a part): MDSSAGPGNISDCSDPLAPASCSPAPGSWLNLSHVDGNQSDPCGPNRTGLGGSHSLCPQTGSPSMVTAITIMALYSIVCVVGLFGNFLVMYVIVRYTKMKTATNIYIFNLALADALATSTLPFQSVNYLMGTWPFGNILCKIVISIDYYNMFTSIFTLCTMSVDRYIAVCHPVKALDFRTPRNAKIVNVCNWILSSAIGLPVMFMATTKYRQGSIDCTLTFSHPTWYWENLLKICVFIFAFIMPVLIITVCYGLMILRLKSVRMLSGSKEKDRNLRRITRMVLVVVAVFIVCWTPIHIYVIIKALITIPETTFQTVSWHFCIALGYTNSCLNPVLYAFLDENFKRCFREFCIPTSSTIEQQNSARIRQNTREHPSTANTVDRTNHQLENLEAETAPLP

Test [13] shares this target. Description: Agonist activity at Rluc8 fused mouse MOR transfected in HEK293T cells coexpressing wild type GRK2 assessed as arrestin-3 recruitment at 10 uM using coelenterazine as substrate incubated for 40 mins by BRET assay relative to control. It is filed as functional, cell-based. Conditions: filed as agonist. The method, boiled down:
as §4

Test [14] deals with T2, Mu-type opioid receptor. Description: Agonist activity at SNAP-tagged mouse MOR transfected in HEK293T cells coexpressing wild type Galpha-i2, venus-tagged Gbeta-1 (156 to 239 residues), venus-tagged Ggamma2 (1 to 155 residues) and Rluc8 fused masGRK3ct assessed as Galpha-i2 activation using coelenterazine as substrate incubated for 40 mins by BRET based GPA assay. It is filed as functional, cell-based. In outline:
as §1

Test [15] concerns the target Mu-type opioid receptor (Mus musculus) (UniProt P42866). Put plainly: Agonist activity at Rluc8 fused mouse MOR transfected in HEK293T cells assessed as Nb33 recruitment at 10 uM using coelenterazine as substrate incubated for 40 mins by BRET assay relative to control. It is filed as functional, cell-based. In outline: as §4
The target in test [16] is T2, Mu-type opioid receptor. Put plainly: Agonist activity at Rluc8 fused mouse MOR transfected in HEK293T cells coexpressing wild type GRK2 assessed as arrestin-3 recruitment using coelenterazine as substrate incubated for 40 mins by BRET assay. It is filed as functional, cell-based. The method, boiled down:
as §1

Test [17] addresses T2, Mu-type opioid receptor. The description is as §2. It is filed as functional, cell-based. In outline:
as §1

The target of test [18] is T2, Mu-type opioid receptor. The test is described as §3. The format is functional, cell-based. The method, boiled down:
as §1

Test [19] addresses T1, D(3) dopamine receptor. Description: Partial agonist activity at SNAP-tagged human D3R receptor transfected in HEK293T cells coexpressing wild type Galpha-oA, venus-tagged Gbeta-1 (156 to 239 residues), venus-tagged Ggamma2 (1 to 155 residues) and Rluc8 fused masGRK3ct assessed as Galpha-oA activation using coelenterazine as substrate incubated for 40 mins by BRET based GPA assay. It is filed as functional, cell-based.

Test [20] concerns the target T2, Mu-type opioid receptor. Described as §5. The format is functional, cell-based. The method, boiled down:
as §1

Molecules are shown by their SMILES. Calls of active or inactive are those of the source. The rule behind the calls is not given here.

Sequence of Mu-type opioid receptor (Homo sapiens, UniProt P35372) (P35372 whole entry): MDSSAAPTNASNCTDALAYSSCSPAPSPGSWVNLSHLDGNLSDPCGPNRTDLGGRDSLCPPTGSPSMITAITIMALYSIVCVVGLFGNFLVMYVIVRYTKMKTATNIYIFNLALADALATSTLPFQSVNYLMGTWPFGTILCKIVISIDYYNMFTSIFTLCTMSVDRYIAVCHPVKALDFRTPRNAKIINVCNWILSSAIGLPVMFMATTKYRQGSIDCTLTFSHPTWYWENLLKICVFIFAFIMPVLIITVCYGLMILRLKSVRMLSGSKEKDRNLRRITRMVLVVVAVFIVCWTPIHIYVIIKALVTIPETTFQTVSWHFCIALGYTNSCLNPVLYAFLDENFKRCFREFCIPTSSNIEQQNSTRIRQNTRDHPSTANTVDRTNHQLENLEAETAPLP
T1 sequence (P35462 whole entry, the tested form may be a part): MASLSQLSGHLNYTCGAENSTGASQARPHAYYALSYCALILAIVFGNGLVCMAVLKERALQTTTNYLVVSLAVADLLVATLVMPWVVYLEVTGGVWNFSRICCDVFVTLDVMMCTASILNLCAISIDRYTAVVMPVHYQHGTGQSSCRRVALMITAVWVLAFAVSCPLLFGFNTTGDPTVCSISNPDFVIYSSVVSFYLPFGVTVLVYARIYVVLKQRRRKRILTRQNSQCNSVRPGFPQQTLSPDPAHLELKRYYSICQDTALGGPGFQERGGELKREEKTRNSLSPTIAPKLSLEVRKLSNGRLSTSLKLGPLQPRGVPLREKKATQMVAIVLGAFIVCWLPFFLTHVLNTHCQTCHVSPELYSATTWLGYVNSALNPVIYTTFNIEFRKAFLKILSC
Sequence of D(2) dopamine receptor (P14416 whole entry): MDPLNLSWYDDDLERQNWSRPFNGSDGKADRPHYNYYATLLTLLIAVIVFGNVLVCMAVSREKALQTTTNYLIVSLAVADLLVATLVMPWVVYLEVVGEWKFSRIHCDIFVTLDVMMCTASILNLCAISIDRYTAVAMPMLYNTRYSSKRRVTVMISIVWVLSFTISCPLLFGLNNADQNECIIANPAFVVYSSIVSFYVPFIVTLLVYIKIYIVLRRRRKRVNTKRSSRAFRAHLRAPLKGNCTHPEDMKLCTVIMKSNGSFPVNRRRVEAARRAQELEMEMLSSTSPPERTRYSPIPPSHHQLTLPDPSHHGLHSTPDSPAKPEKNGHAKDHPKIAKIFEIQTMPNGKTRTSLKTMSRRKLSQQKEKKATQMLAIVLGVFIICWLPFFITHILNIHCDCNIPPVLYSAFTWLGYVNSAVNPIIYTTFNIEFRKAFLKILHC
T2 sequence (P42866 whole entry, the tested form may be a part): as the sequence (P42866 whole entry, the tested form may be a part) above

Consider `CN(C)C(=O)C(CCN1C[C@H](F)C[C@H]1C(=O)NCCCCN1CCN(c2nsc3ccccc23)CC1)(c1ccccc1)c1ccccc1`, for which the inhibitory constant (Ki) in test [1] is 322 nM; in [2] it was 146 nM; in test [3] it was 53 nM. Moreover, the result in [4], in test [6], in test [7], in [8] and in test [9] was inactive. Besides, the Emax entry in test [5] was “inactive”. In addition, in test [10], the EC50 was 90.9 nM. Further, in test [10], the IC50 was 91.2 nM.

For `Clc1ccc([C@@H]2C[C@H]2NCCC2(c3ccccn3)CCOC3(CCCC3)C2)cc1` (relative stereo), the EC50 was 406 nM in test [11]; 73.4 nM in test [14] (read-out: EC50); 72.4 nM in [14] (read-out: pEC50 (converted)); 261 nM in test [16]; 271 nM in test [10]. Also, the inhibition constant Ki was 5520 nM in test [1], 85.2 nM in test [2] and 361 nM in [3]. Moreover, the values for the maximal effect (Emax) in test [12], in test [13] and in test [15] were 97.6%, 51.3% and 24.9%, respectively. Besides, the IC50 in test [10] was 269 nM.

As for `CN(C)C(=O)C(CCN1CCC(CCN2CCN(c3cccc(Cl)c3Cl)CC2)C1)(c1ccccc1)c1ccccc1` (stereo not drawn), the values for the Ki in test [1], in test [2] and in test [3] were 117 nM, 23.5 nM and 20.2 nM, respectively. Moreover, the Emax in test [4] (filed as partial agonist) worked out at 85.4%; in test [5] it was 14.6%; in test [8] it was 10.5%. The EC50 amounted to 658 nM in test [17], 158 nM in test [18], 41.7 nM in [19] and 470 nM in [20].
